Measurements taken from ChEMBL document CHEMBL4038305, “Benzoxaborole Antimalarial Agents. Part 5. Lead Optimization of Novel Amide Pyrazinyloxy Benzoxaboroles and Identification of a Preclinical Candidate” (J Med Chem, 2017).

Columns and labels:
Plasmodium berghei [1] = test: Antimalarial activity against Plasmodium berghei infected in Swiss Webster mouse assessed as mouse survival rate administered once daily via oral gavage for 4 consecutive days beginning 1 hr after infection measured on day 4 post infection; type: functional
Summary of the method: (§1)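 Mice given an intraperitoneal injection of P. berghei-infected erythrocytes taken from a previously infected animal. Oral dosing once daily for 4 consecutive days, starting 1 h after infection. Vehicle: polyethylene glycol 300/propylene glycol/water (weight ratio 55/25/20). Percent survival recorded daily from day 4 to day 20. Chloroquine 30 mg/kg and vehicle-only groups served as controls.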

Plasmodium berghei [2] = test: Antimalarial activity against Plasmodium berghei infected in Swiss Webster mouse assessed as mouse survival rate at 100 mg/kg administered once daily via oral gavage for 4 consecutive days beginning 1 hr after infection measured on day 11 post infection relative to control; type: functional; summary of the method: as §1
[3] = Terminal half life in CD1 mouse at 5 mg/kg, po via gavage by HPLC/MS analysis; type: ADME, organism-based; details: in vivo, read-out: beta t1/2 (converted)
Summary of the method: (§2)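 Female CD-1 mice, male SD rats or beagle dogs given 5 mg/kg by iv injection or oral gavage. Formulation was PEG300/propylene glycol/water 55/25/20, pH 6. Blood samples analysed by HPLC–MS/MS; parameters include AUC0-inf extrapolated to infinity and terminal half-life.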

[4] = Oral bioavailability in CD1 mouse at 5 mg/kg by HPLC/MS analysis; type: ADME, organism-based; details: in vivo; summary of the method: as §2
Plasmodium berghei [5] = test: Antimalarial activity against Plasmodium berghei infected in Swiss Webster mouse assessed as mouse survival rate at 11 mg/kg administered once daily via oral gavage for 4 consecutive days beginning 1 hr after infection measured on day 6 post infection relative to control; type: functional
Summary of the method: (§3)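 P. berghei-infected erythrocytes taken from a previously infected mouse were injected intraperitoneally. Oral dosing, once daily for 4 consecutive days, began 1 h after infection, in polyethylene glycol 300/propylene glycol/water (55/25/20 by weight). Chloroquine at 30 mg/kg was the positive control, with a vehicle-only group. Percent survival was recorded daily from day 4 to day 20.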

Plasmodium berghei [6] = test: Antimalarial activity against Plasmodium berghei infected in Swiss Webster mouse assessed as mouse survival rate at 33 mg/kg administered once daily via oral gavage for 4 consecutive days beginning 1 hr after infection measured on day 7 post infection relative to control; type: functional; summary of the method: as §3
Plasmodium berghei [7] = test: Antimalarial activity against Plasmodium berghei infected in Swiss Webster mouse assessed as mouse survival rate at 100 mg/kg administered once daily via oral gavage for 4 consecutive days beginning 1 hr after infection measured on day 4 post infection relative to control; type: functional; summary of the method: as §1
Plasmodium berghei [8] = test: Antimalarial activity against Plasmodium berghei infected in Swiss Webster mouse assessed as mouse survival rate at 100 mg/kg administered once daily via oral gavage for 4 consecutive days beginning 1 hr after infection measured on day 12 post infection relative to control; type: functional; summary of the method: as §1
Plasmodium berghei [9] = test: Antimalarial activity against Plasmodium berghei infected in Swiss Webster mouse assessed as mouse survival rate at 11 mg/kg administered once daily via oral gavage for 4 consecutive days beginning 1 hr after infection measured on day 4 post infection relative to control; type: functional; summary of the method: as §3
Plasmodium berghei [10] = test: Antimalarial activity against Plasmodium berghei infected in Swiss Webster mouse assessed as mouse survival rate at 100 mg/kg administered once daily via oral gavage for 4 consecutive days beginning 1 hr after infection measured on day 7 post infection relative to control; type: functional; summary of the method: as §1
Plasmodium berghei [11] = test: Antimalarial activity against Plasmodium berghei infected in Swiss Webster mouse assessed as mouse survival rate at 0.1 mg/kg administered once daily via oral gavage for 4 consecutive days beginning 1 hr after infection measured on day 7 post infection relative to control; type: functional; summary of the method: as §1
Plasmodium berghei [12] = test: Antimalarial activity against Plasmodium berghei infected in Swiss Webster mouse assessed as mouse survival rate at 0.1 mg/kg administered once daily via oral gavage for 4 consecutive days beginning 1 hr after infection measured on day 6 post infection relative to control; type: functional; summary of the method: as §1
Plasmodium berghei [13] = test: Antimalarial activity against Plasmodium berghei infected in Swiss Webster mouse assessed as mouse survival rate at 33 mg/kg administered once daily via oral gavage for 4 consecutive days beginning 1 hr after infection measured on day 10 post infection relative to control; type: functional; summary of the method: as §3
Plasmodium berghei [14] = test: Antimalarial activity against Plasmodium berghei infected in Swiss Webster mouse assessed as mouse survival rate at 1.2 mg/kg administered once daily via oral gavage for 4 consecutive days beginning 1 hr after infection measured on day 5 post infection relative to control; type: functional; summary of the method: as §1
Plasmodium berghei [15] = test: Antimalarial activity against Plasmodium berghei infected in Swiss Webster mouse assessed as mouse survival rate at 33 mg/kg administered once daily via oral gavage for 4 consecutive days beginning 1 hr after infection measured on day 13 post infection relative to control; type: functional; summary of the method: as §3
[16] = Metabolic stability in rat hepatocytes at 22 uM after 44 hrs; type: ADME, cell-based, Hepatocyte
Plasmodium berghei [17] = test: Antimalarial activity against Plasmodium berghei infected in Swiss Webster mouse assessed as mouse survival rate at 33 mg/kg administered once daily via oral gavage for 4 consecutive days beginning 1 hr after infection measured on day 11 post infection relative to control; type: functional; summary of the method: as §3
Plasmodium berghei [18] = test: Antimalarial activity against Plasmodium berghei infected in Swiss Webster mouse assessed as mouse survival rate at 100 mg/kg administered once daily via oral gavage for 4 consecutive days beginning 1 hr after infection measured on day 13 post infection relative to control; type: functional; summary of the method: as §1
Plasmodium berghei [19] = test: Antimalarial activity against Plasmodium berghei infected in Swiss Webster mouse assessed as mouse survival rate at 3.7 mg/kg administered once daily via oral gavage for 4 consecutive days beginning 1 hr after infection measured on day 4 post infection relative to control; type: functional; summary of the method: as §3
Plasmodium berghei [20] = test: Antimalarial activity against Plasmodium berghei infected in Swiss Webster mouse assessed as mouse survival rate at 0.1 mg/kg administered once daily via oral gavage for 4 consecutive days beginning 1 hr after infection measured on day 4 post infection relative to control; type: functional; summary of the method: as §1
Plasmodium berghei [21] = test: Antimalarial activity against Plasmodium berghei infected in Swiss Webster mouse assessed as mouse survival rate at 100 mg/kg administered once daily via oral gavage for 4 consecutive days beginning 1 hr after infection measured on day 14 post infection relative to control; type: functional; summary of the method: as §1
Plasmodium berghei [22] = test: Antimalarial activity against Plasmodium berghei infected in Swiss Webster mouse assessed as mouse survival rate at 0.4 mg/kg administered once daily via oral gavage for 4 consecutive days beginning 1 hr after infection measured on day 6 post infection relative to control; type: functional; summary of the method: as §1
Plasmodium berghei [23] = test: Antimalarial activity against Plasmodium berghei infected in Swiss Webster mouse assessed as mouse survival rate at 3.7 mg/kg administered once daily via oral gavage for 4 consecutive days beginning 1 hr after infection measured on day 5 post infection relative to control; type: functional; summary of the method: as §3
Plasmodium berghei [24] = test: Antimalarial activity against Plasmodium berghei infected in Swiss Webster mouse assessed as mouse survival rate at 0.1 mg/kg administered once daily via oral gavage for 4 consecutive days beginning 1 hr after infection measured on day 5 post infection relative to control; type: functional; summary of the method: as §1
Plasmodium berghei [25] = test: Antimalarial activity against Plasmodium berghei infected in Swiss Webster mouse assessed as mouse survival rate at 1.2 mg/kg administered once daily via oral gavage for 4 consecutive days beginning 1 hr after infection measured on day 7 post infection relative to control; type: functional; summary of the method: as §1
Plasmodium berghei [26] = test: Antimalarial activity against Plasmodium berghei infected in Swiss Webster mouse assessed as mouse survival rate at 200 mg/kg administered once daily via oral gavage for 4 consecutive days beginning 1 hr after infection measured on day 6 post infection relative to control; type: functional; summary of the method: as §3
Plasmodium berghei [27] = test: Antimalarial activity against Plasmodium berghei infected in Swiss Webster mouse assessed as mouse survival rate at 11 mg/kg administered once daily via oral gavage for 4 consecutive days beginning 1 hr after infection measured on day 9 post infection relative to control; type: functional; summary of the method: as §3
Plasmodium falciparum = test: Antimalarial activity against Plasmodium falciparum 3D7 0087/N9 infected in NOD/SCID IL2R gamma null mouse assessed as compound concentration in whole blood require to reduce parasitemia in peripheral blood administered once daily via oral gavage for 4 consecutive days measured on day 7 post infection; type: functional

Structure (SMILES)	ED90 (Plasmodium berghei [1])	survival at 100 mg/kg (Plasmodium berghei [2])	survival at 11 mg/kg (Plasmodium berghei [5])	survival at 33 mg/kg (Plasmodium berghei [6])	survival at 100 mg/kg (Plasmodium berghei [7])	survival at 100 mg/kg (Plasmodium berghei [8])	survival at 11 mg/kg (Plasmodium berghei [9])	survival at 100 mg/kg (Plasmodium berghei [10])	survival at 0.1 mg/kg (Plasmodium berghei [11])	survival at 0.1 mg/kg (Plasmodium berghei [12])	survival at 33 mg/kg (Plasmodium berghei [13])	survival at 1.2 mg/kg (Plasmodium berghei [14])	survival at 33 mg/kg (Plasmodium berghei [15])	survival at 33 mg/kg (Plasmodium berghei [17])	survival at 100 mg/kg (Plasmodium berghei [18])	survival at 3.7 mg/kg (Plasmodium berghei [19])	survival at 100 mg/kg (Plasmodium berghei [21])	survival at 0.4 mg/kg (Plasmodium berghei [22])	survival at 3.7 mg/kg (Plasmodium berghei [23])	survival at 1.2 mg/kg (Plasmodium berghei [25])	other results
Cc1c(Oc2cnc(C(=O)NC(C)CO)cn2)ccc2c1B(O)OC2 (centres undefined)	44.3 mg/kg	40%	40%	100%	100%	0%	100%	100%													half-life [3]: 2.7 h; bioavailability [4]: 85%
Cc1c(Oc2cnc(C(=O)N3CC(O)(C4CC4)C3)cn2)ccc2c1B(O)OC2	10.3 mg/kg	100%	100%	100%	100%	100%	100%	100%	0%	100%	40%	100%	40%	40%	100%	100%	0%	100%	100%	0%	Stability [16]: Stable; survival at 0.1 mg/kg (Plasmodium berghei [20]): 100%; survival at 0.1 mg/kg (Plasmodium berghei [24]): 100%
Cc1c(Oc2cnc(C(=O)N[C@@H](CO)CC(F)(F)F)cn2)ccc2c1B(O)OC2	7.3 mg/kg	0%	100%	100%	100%		100%	100%			60%	100%		0%		100%		100%	100%	0%	half-life [3]: 3 h; bioavailability [4]: 64%
Cc1c(Oc2cnc(C(=O)N3CC(O)(C(F)(F)F)C3)cn2)ccc2c1B(O)OC2	5.7 mg/kg	100%	100%	100%	100%	100%	100%	100%	0%	100%	50%		50%	50%	100%	100%	100%	100%	100%		Stability [16]: Stable; survival at 0.1 mg/kg (Plasmodium berghei [20]): 100%; survival at 0.1 mg/kg (Plasmodium berghei [24]): 100%
Cc1c(Oc2cnc(C(=O)NCCO)cn2)ccc2c1B(O)OC2	56.1 mg/kg		100%	0%	100%		100%	80%				100%				100%			100%	0%	half-life [3]: 3 h; bioavailability [4]: 94%; survival at 200 mg/kg (Plasmodium berghei [26]): 100%
CCCC1(O)CN(C(=O)c2cnc(Oc3ccc4c(c3C)B(O)OC4)cn2)C1	3.3 mg/kg	100%	100%	100%	100%	100%	100%	100%	0%	100%	100%	100%	100%	100%	100%	100%	80%	100%	100%	0%	Stability [16]: Stable; survival at 200 mg/kg (Plasmodium berghei [26]): 100%; survival at 11 mg/kg (Plasmodium berghei [27]): 0%; survival at 0.1 mg/kg (Plasmodium berghei [20]): 100%; survival at 0.1 mg/kg (Plasmodium berghei [24]): 100%
CCC[C@H](CO)NC(=O)c1cnc(Oc2ccc3c(c2C)B(O)OC3)cn1	11.7 mg/kg	20%	100%	100%	100%	20%	100%	100%				100%			20%	100%	0%		100%	0%	AUCED90 (Plasmodium falciparum): 7.45 µg.hr/ml/day; half-life [3]: 4.5 h; bioavailability [4]: 103%; survival at 200 mg/kg (Plasmodium berghei [26]): 100%
CCC1(O)CN(C(=O)c2cnc(Oc3ccc4c(c3C)B(O)OC4)cn2)C1	4.8 mg/kg	100%	100%	100%	100%	100%	100%	100%	0%	100%	20%	100%	20%	20%	100%	100%	0%	100%	100%	0%	AUCED90 (Plasmodium falciparum): 1.6 µg.hr/ml/day; Stability [16]: Stable; survival at 200 mg/kg (Plasmodium berghei [26]): 100%; survival at 0.1 mg/kg (Plasmodium berghei [20]): 100%; survival at 0.1 mg/kg (Plasmodium berghei [24]): 100%
Cc1c(Oc2cnc(C(=O)N3CC(O)(C(C)C)C3)cn2)ccc2c1B(O)OC2	4.5 mg/kg	100%	100%	100%	100%	100%	100%	100%	0%	100%	100%		100%	100%	100%	100%	100%	100%	100%		Stability [16]: Stable; survival at 200 mg/kg (Plasmodium berghei [26]): 100%; survival at 11 mg/kg (Plasmodium berghei [27]): 60%; survival at 0.1 mg/kg (Plasmodium berghei [20]): 100%; survival at 0.1 mg/kg (Plasmodium berghei [24]): 100%
